Test [1] deals with T1, Nicotinic acetylcholine receptor alpha4/beta2/alpha5 (Homo sapiens) (UniProt P17787+P43681+P30532). The test can be described thus: Positive allosteric modulation of human alpha4beta2alpha5 nACHR expressed in HEK-tsA201 cells assessed as potentiation of nicotine-induced current at 1 uM preincubated for 15 mins followed by nicotine-treatment by fluorometric analysis. It is filed as cell-based. In short, it runs like this: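 In human α4β2α5 AChR HEK tsA201 cells (200,000/well, 20 h at 29 °C before testing), compound was added 15 min before nicotine. Potentiation of the nicotine response was read by membrane-potential fluorescence on a FLEXstation, with 3–4 wells averaged per point.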

Test [2] concerns the target T1, Nicotinic acetylcholine receptor alpha4/beta2/alpha5 (Homo sapiens). Put plainly: Agonist activity at human alpha4beta2alpha5 nACHR expressed in HEK-tsA201 cells by fluorometric analysis. The class given is cell-based.
In test [3] the target is Nicotinic acetylcholine receptor alpha3/beta4/alpha5 (Homo sapiens) (UniProt P30926+P32297+P30532). The test can be described thus: Positive allosteric modulation of human alpha3beta4alpha5 nACHR expressed in HEK-tsA201 cells assessed as potentiation of nicotine-induced current preincubated for 15 mins followed by nicotine-treatment by fluorometric analysis. The class given is cell-based. In short, it runs like this: (§1)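 Human AChR subtypes were stably expressed in HEK tsA201 cells grown in DMEM with 10% FBS at 37 °C. Plating was 150,000/well for lines without α5 and 200,000/well for α5 lines, on poly-D-lysine plates. β2-containing lines were incubated 20 h at 29 °C before testing. Serial dilutions of compound were added 15 min before nicotine. Membrane-potential fluorescence was read on a FLEXstation, with 3–4 wells per point and a Hill equation fit.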

The target of test [4] is Nicotinic acetylcholine receptor alpha3/beta2/alpha5 (Homo sapiens) (UniProt P17787+P32297+P30532). Put plainly: Positive allosteric modulation of human alpha3beta2alpha5 nACHR expressed in HEK-tsA201 cells assessed as potentiation of nicotine-induced current preincubated for 15 mins followed by nicotine-treatment by fluorometric analysis. The class given is cell-based. In short, it runs like this:
as §1

The target in test [5] is T2, Neuronal acetylcholine receptor; alpha4/beta2 (Homo sapiens, UniProt P17787+P43681). Put plainly: Positive allosteric modulation of human alpha4beta2 nACHR expressed in HEK-tsA201 cells assessed as potentiation of nicotine-induced current preincubated for 15 mins followed by nicotine-treatment by fluorometric analysis. It is filed as cell-based. In short, it runs like this: as §1

The target of test [6] is T2, Neuronal acetylcholine receptor; alpha4/beta2. Put plainly: Positive allosteric modulation of alpha4beta2 nACHR (unknown origin). It is filed as protein-complex assay.
Test [7] has as its target Neuronal acetylcholine receptor; alpha3/beta4 (Homo sapiens) (UniProt P30926+P32297). Put plainly: Positive allosteric modulation of human alpha3beta4 nACHR expressed in HEK-tsA201 cells assessed as potentiation of nicotine-induced current preincubated for 15 mins followed by nicotine-treatment by fluorometric analysis. The class given is cell-based. The essentials:
as §1

Test [8] addresses Nicotinic acetylcholine receptor alpha4/beta2/alpha5 (Homo sapiens, UniProt P17787+P30532+P43681). Put plainly: Positive allosteric modulation of human alpha4beta2alpha5 nACHR expressed in HEK-tsA201 cells assessed as potentiation of nicotine-induced current preincubated for 15 mins followed by nicotine-treatment by fluorometric analysis. The class given is cell-based. The essentials: as §1

The target of test [9] is Neuronal acetylcholine receptor; alpha3/beta2 (Homo sapiens) (UniProt P17787+P32297). Put plainly: Positive allosteric modulation of human alpha3beta2 nACHR expressed in HEK-tsA201 cells assessed as potentiation of nicotine-induced current preincubated for 15 mins followed by nicotine-treatment by fluorometric analysis. The class given is cell-based. In short, it runs like this:
as §1

Test [10] deals with T1, Nicotinic acetylcholine receptor alpha4/beta2/alpha5 (Homo sapiens). The test can be described thus: Positive allosteric modulation of human alpha4beta2alpha5 nACHR expressed in HEK-tsA201 cells assessed as potentiation of nicotine-induced current preincubated for 15 mins followed by nicotine-treatment by fluorometric analysis relative to NS9283. The class given is cell-based. In short, it runs like this: as §1

Activity calls are given as the source filed them. The calls are words filed in the database; no cut-off is given here. A value given as a limit tells only on which side of the number the result lay.

The values below come from ChEMBL document CHEMBL3102781, “Synthesis and activity of substituted heteroaromatics as positive allosteric modulators for α4β2α5 nicotinic acetylcholine receptors” (Bioorg Med Chem Lett, 2014).

Broadly, the EC50 is the concentration giving half of the maximal effect.

Nicotinic acetylcholine receptor alpha4/beta2/alpha5, sequence (P17787 whole entry): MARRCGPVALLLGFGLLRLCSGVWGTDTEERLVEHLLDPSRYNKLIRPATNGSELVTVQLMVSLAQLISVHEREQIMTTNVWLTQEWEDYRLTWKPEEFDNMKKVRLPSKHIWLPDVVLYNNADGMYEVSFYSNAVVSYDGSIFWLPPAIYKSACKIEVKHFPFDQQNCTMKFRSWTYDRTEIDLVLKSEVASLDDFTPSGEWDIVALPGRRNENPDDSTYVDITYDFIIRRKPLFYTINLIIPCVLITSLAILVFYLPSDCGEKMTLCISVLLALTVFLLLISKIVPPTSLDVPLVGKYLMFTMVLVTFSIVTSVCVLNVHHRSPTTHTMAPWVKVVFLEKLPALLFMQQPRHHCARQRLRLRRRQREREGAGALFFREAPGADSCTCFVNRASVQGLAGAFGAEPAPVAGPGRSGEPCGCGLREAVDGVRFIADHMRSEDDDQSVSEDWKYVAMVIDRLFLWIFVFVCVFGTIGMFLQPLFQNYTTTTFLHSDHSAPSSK
Nicotinic acetylcholine receptor alpha4/beta2/alpha5, sequence (P43681 whole entry): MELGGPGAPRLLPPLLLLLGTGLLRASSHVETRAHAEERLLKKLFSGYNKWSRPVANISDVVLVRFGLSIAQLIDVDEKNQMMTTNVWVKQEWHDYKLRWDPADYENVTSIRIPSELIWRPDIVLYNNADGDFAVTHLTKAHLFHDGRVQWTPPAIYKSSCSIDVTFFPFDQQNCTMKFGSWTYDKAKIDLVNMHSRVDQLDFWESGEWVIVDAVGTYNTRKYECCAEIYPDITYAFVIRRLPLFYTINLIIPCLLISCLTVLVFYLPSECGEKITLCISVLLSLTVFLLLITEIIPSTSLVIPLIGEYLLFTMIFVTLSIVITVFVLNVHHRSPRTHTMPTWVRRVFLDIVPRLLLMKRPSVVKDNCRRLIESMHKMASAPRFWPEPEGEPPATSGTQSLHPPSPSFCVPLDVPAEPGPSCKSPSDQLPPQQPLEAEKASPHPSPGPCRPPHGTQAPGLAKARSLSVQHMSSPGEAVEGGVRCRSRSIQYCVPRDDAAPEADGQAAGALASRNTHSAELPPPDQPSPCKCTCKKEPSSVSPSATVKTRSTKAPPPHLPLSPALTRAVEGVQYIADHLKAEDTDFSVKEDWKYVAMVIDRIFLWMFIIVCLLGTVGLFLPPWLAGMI
Nicotinic acetylcholine receptor alpha4/beta2/alpha5, sequence (P30532 whole entry): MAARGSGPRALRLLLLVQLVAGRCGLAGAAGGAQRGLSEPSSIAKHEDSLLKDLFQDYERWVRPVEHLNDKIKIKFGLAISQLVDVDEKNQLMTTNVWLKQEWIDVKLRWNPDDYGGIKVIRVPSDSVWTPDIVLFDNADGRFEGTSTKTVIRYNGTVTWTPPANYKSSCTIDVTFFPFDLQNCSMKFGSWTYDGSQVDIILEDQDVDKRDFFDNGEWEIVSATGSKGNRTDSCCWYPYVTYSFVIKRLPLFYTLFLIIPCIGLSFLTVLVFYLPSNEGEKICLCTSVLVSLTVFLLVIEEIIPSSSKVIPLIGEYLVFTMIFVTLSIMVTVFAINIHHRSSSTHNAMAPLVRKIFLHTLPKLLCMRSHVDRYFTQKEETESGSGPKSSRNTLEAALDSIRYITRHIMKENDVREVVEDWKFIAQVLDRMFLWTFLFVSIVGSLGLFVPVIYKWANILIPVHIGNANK
T2 sequence (P17787 whole entry): as the sequence (P17787 whole entry) above
T2 sequence (P43681 whole entry): as the sequence (P43681 whole entry) above

For the molecule `Fc1cccc(-c2nc(-c3cccnc3)no2)c1`, the result in test [1] and in test [2] was inactive.
Consider `Cc1ccc(-n2nnc(-c3cccnc3)n2)cc1C#N`, for which the outcome in test [1] and in test [2] was inactive.
For `N#Cc1cccc(-c2nc(-c3cccnc3)no2)c1`, the result in test [3], in [4], in test [2], in test [7] and in test [9] was inactive. Further, in [1], the Activity was greater than 50%. For the same molecule, the result in [5] was Active. Also, the 50% effective concentration (EC50) in [6] is 990 nM; in test [8], 790 nM.
`NC(=O)c1cccc(-n2nnc(-c3cccnc3)n2)c1`: the result in [1] and in test [2] was inactive.
In the case of `N#Cc1cccc(-c2cn(-c3cccnc3)nn2)c1`, the result in test [1] and in test [2] was inactive.
Take `Clc1cc(Cl)cc(-n2nnc(-c3cccnc3)n2)c1`: the outcome in test [1] and in [2] was inactive.
Regarding `COc1cccc(-c2nc(-c3cccnc3)no2)c1`, the outcome in test [1] and in [2] was inactive.
For `N#Cc1cccc(-n2nnc(-c3cnccc3Cl)n2)c1`, the outcome in [1] and in test [2] was inactive.
Turning to `N#Cc1cccc(-c2nc(-c3ccncc3)no2)c1`, the outcome in [1] and in test [2] was inactive.
Consider `O=[N+]([O-])c1ccc(-c2nc(-c3cccnc3)no2)cc1`, for which the Emax in test [10] was determined as 0.81. For the same molecule, the Activity in test [1] is greater than 50%. Also, the outcome in [2] was inactive. Moreover, the concentration for a half-maximal effect (EC50) in test [8] came out at 1700 nM.
In the case of `N#Cc1ccc(-n2nnc(-c3cccnc3)n2)cc1`, in test [10], the Emax was found to be 0.96. Further, in test [1], the Activity was greater than 50%. In addition, the result in test [2] was inactive. Further, the half-maximal effective concentration (EC50) in [8] was determined as 2200 nM.
For `c1cncc(-c2noc(-c3cccnc3)n2)c1`, in that order: 0.98, greater than 50%, “inactive” and 1000 nM.
For `N#Cc1cccc(-c2ncn(-c3cccnc3)n2)c1`, the outcome in test [1] and in [2] was inactive.
Consider `N#Cc1cccc(-n2nnc(-c3ccccc3)n2)c1`, for which the outcome in test [1] and in test [2] was inactive.
Turning to `Fc1ccc(-c2nc(-c3cccnc3)no2)cc1F`, the Emax in [10] turned out to be 1.2. Further, the Activity in [1] is greater than 50%. The result in [2] was inactive. Further, the EC50 in [8] turned out to be 1300 nM.
For `N#Cc1cccc(-n2cnc(-c3cccnc3)c2)c1`, the outcome in test [1] and in test [2] was inactive.
For `N#Cc1cccc(-n2nnc(-c3ccccn3)n2)c1`, the result in [1] and in test [2] was inactive.
In the case of `N#Cc1cccc(-n2nnc(-c3ccc(Cl)nc3)n2)c1`, the outcome in test [1] and in test [2] was inactive.
On to `Clc1ccccc1-c1nc(-c2cccnc2)no1`, for which the outcome in [1] and in [2] was inactive.
Take `COc1ccc(OC)c(-n2nnc(-c3cccnc3)n2)c1`: the outcome in test [1] and in test [2] was inactive.
Regarding `c1cncc(-c2nnn(-c3cccnc3)n2)c1`, in test [10], the Emax came to 1.9. The Activity in test [1] is greater than 50%. In addition, the result in [2] was inactive. Also, the EC50 in [8] stood at 700 nM.
With `N#Cc1cccc(-n2cnc(-c3cccnc3)n2)c1`, the result in test [1] and in [2] was inactive.
Turning to `N#Cc1cccc(-n2nnc(-c3ccncc3)n2)c1`, the result in test [1] and in test [2] was inactive.
Take `FC(F)(F)Oc1cccc(-c2nc(-c3cccnc3)no2)c1`: the outcome in [1] and in [2] was inactive.
For `N#Cc1cccc(-c2nc(-c3ccccc3)no2)c1`, the outcome in test [1] and in test [2] was inactive.
On to `N#Cc1cccc(-n2ccc(-c3cccnc3)n2)c1`, for which the result in test [1] and in test [2] was inactive.
For the molecule `N#Cc1cccc(-c2cn(-c3cccnc3)cn2)c1`, the result in test [1] and in test [2] was inactive.
Consider `Fc1cccc(-c2nc(-c3cccnc3)no2)c1F`, for which the result in [1] and in test [2] was inactive.
`Brc1cccc(-n2nnc(-c3cccnc3)n2)c1`: the outcome in test [1] and in test [2] was inactive.
As to `O=[N+]([O-])c1ccccc1-c1nc(-c2cccnc2)no1`, the result in test [1] and in test [2] was inactive.
For `N#Cc1cccc(-n2cc(-c3cccnc3)cn2)c1`, the outcome in [1] and in test [2] was inactive.
For `N#Cc1cccc(-c2nc(-c3ccccn3)no2)c1`, the result in [1] and in [2] was inactive.
On to `N#Cc1cccc(-n2nnc(-c3cccnc3Cl)n2)c1`, for which the outcome in [1] and in test [2] was inactive.
On to `C[n+]1cccc(-c2noc(-c3cccc(C#N)c3)n2)c1`, for which the outcome in test [1] and in test [2] was inactive.
Regarding `N#Cc1cccc(-c2nnc(-c3cccnc3)[nH]2)c1`, the result in test [1] and in test [2] was inactive.
Turning to `Clc1ccc(-c2nc(-c3cccnc3)no2)cc1`, the result in test [1] and in [2] was inactive.
With `N#Cc1cccc(-n2nnc(-c3cncc(Cl)c3)n2)c1`, the outcome in [1] and in [2] was inactive.
Take `Fc1ccc(-n2nnc(-c3cccnc3)n2)c(F)c1`: the result in test [1] and in test [2] was inactive.
In the case of `Clc1ccccc1-n1nnc(-c2cccnc2)n1`, the outcome in test [1] and in test [2] was inactive.
Consider `C[n+]1cccc(-c2nnn(-c3cccc(C#N)c3)n2)c1`, for which the outcome in test [1] and in test [2] was inactive.
Take `FC(F)(F)c1cccc(-c2nc(-c3cccnc3)no2)c1`: the result in [1] and in [2] was inactive.
As for `N#Cc1cccc(-n2cc(-c3cccnc3)nn2)c1`, the result in test [1] and in test [2] was inactive.
Consider `c1ccc(-c2nc(-c3cccnc3)no2)cc1`, for which the result in [1] and in test [2] was inactive.
For `O=[N+]([O-])c1cccc(-c2nc(-c3cccnc3)no2)c1`, the Emax in test [10] was found to be 1.2. Further, in [1], the Activity is greater than 50%. In [2], the outcome was inactive. Besides, in test [8], the EC50 worked out at 690 nM.
As for `N#Cc1cccc(-c2ccn(-c3cccnc3)n2)c1`, the outcome in test [1] and in [2] was inactive.
Consider `COc1cc(OC)cc(-n2nnc(-c3cccnc3)n2)c1`, for which the outcome in test [1] and in [2] was inactive.
